In ChEMBL document CHEMBL1147110, “Antifungal drug susceptibility profile of Pichia anomala isolates from patients presenting with nosocomial fungemia” (2007):

Experiments:
Format in all cases: functional
[1] = tested on: Wickerhamomyces anomalus; assay: Antimicrobial susceptibility of Pichia anomala from nosocomial fungemia patient assessed as percent susceptible isolates at 1 ug/ml by CLSI method
Method in brief: (§1)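 CLSI broth microdilution on 58 P. anomala isolates: 52 unrelated bloodstream isolates (36 Brazil, 13 Argentina, 3 Spain) and 6 from unknown clinical specimens (USA). Fluconazole was tested at 0.12–64 µg/ml. MICs were read spectrophotometrically at 530 nm after 48 h. Endpoints were ≥95% inhibition vs drug-free control for amphotericin B, and ≥50% for azoles and caspofungin. Results are given as cumulative % of isolates at each MIC.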

[2] = tested on: Wickerhamomyces anomalus; assay: Antimicrobial susceptibility of Pichia anomala from nosocomial fungemia patient assessed as percent susceptible isolates at 0.03 ug/ml by EUCAST method
Method in brief: (§2)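 EUCAST broth microdilution on the same 58 P. anomala isolates (52 bloodstream isolates from Brazil, Argentina and Spain; 6 from USA). MICs were read spectrophotometrically at 530 nm after 24 h incubation. Endpoints were complete or nearly complete (≥95%) inhibition for amphotericin B, and ≥50% inhibition for azoles and caspofungin, relative to drug-free control. Isolates were tallied as cumulative % per MIC.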

[3] = tested on: Wickerhamomyces anomalus; assay: Antimicrobial susceptibility of Pichia anomala from nosocomial fungemia patient assessed as percent susceptible isolates by EUCAST method; method in brief: as §2
[4] = tested on: Wickerhamomyces anomalus; assay: Antimicrobial susceptibility of Pichia anomala from nosocomial fungemia patient assessed as percent susceptible isolates at 1 ug/ml by EUCAST method; method in brief: as §2
[5] = tested on: Wickerhamomyces anomalus; assay: Antimicrobial susceptibility of Pichia anomala from nosocomial fungemia patient assessed as percent susceptible isolates at 0.25 ug/ml by EUCAST method
Method in brief: (§3)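 58 P. anomala isolates (52 unrelated bloodstream isolates from Brazil, Argentina and Spain; 6 from unknown US clinical specimens). EUCAST broth microdilution, 24 h incubation, spectrophotometric reading at 530 nm. The MIC endpoint was ≥95% inhibition versus the drug-free control for the polyene and ≥50% for azoles and the echinocandin. Cumulative % of isolates inhibited at each MIC was recorded.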

[6] = tested on: Wickerhamomyces anomalus; assay: Antimicrobial susceptibility of Pichia anomala from nosocomial fungemia patient assessed as percent susceptible isolates at 0.12 ug/ml by EUCAST method; method in brief: as §2
[7] = tested on: Wickerhamomyces anomalus; assay: Antimicrobial susceptibility of Pichia anomala from nosocomial fungemia patient assessed as percent susceptible isolates at 0.5 ug/ml by CLSI method
Method in brief: as §3, with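 “CLSI” for “EUCAST”, “48” for “24”, “read” for “spectrophotometric reading”, “well” for “control”, “recorded, with susceptibility assigned by CLSI interpretive criteria.” for “recorded.”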

[8] = tested on: Wickerhamomyces anomalus; assay: Antimicrobial susceptibility of Pichia anomala from nosocomial fungemia patient assessed as percent susceptible isolates by CLSI method
Method in brief: as §3, with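 “CLSI” for “EUCAST”, “48” for “24”, “read” for “spectrophotometric reading”, “well” for “control”, “recorded, with susceptibility assigned by CLSI interpretive criteria.” for “recorded.”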

[9] = tested on: Wickerhamomyces anomalus; assay: Antimicrobial susceptibility of Pichia anomala from nosocomial fungemia patient assessed as percent susceptible isolates at 0.25 ug/ml by CLSI method; method in brief: as §1
[10] = tested on: Wickerhamomyces anomalus; assay: Antimicrobial susceptibility of Pichia anomala from nosocomial fungemia patient assessed as percent susceptible isolates at 0.5 ug/ml by EUCAST method; method in brief: as §2
[11] = tested on: Wickerhamomyces anomalus; assay: Antimicrobial susceptibility of Pichia anomala from nosocomial fungemia patient assessed as percent susceptible isolates at 0.015 ug/ml by CLSI method; method in brief: as §1
[12] = tested on: Wickerhamomyces anomalus; assay: Antimicrobial susceptibility of Pichia anomala from nosocomial fungemia patient assessed as percent susceptible isolates at 0.12 ug/ml by CLSI method
Method in brief: as §3, with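 “CLSI” for “EUCAST”, “48” for “24”, “read” for “spectrophotometric reading”, “well” for “control”, “recorded, with susceptibility assigned by CLSI interpretive criteria.” for “recorded.”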

[13] = tested on: Wickerhamomyces anomalus; assay: Antimicrobial susceptibility of Pichia anomala from nosocomial fungemia patient assessed as percent susceptible isolates at 0.06 ug/ml by EUCAST method; method in brief: as §2
[14] = tested on: Wickerhamomyces anomalus; assay: Antimicrobial susceptibility of Pichia anomala from nosocomial fungemia patient assessed as percent susceptible isolates at 0.015 ug/ml by EUCAST method; method in brief: as §2
[15] = tested on: Wickerhamomyces anomalus; assay: Antimicrobial susceptibility of Pichia anomala from nosocomial fungemia patient assessed as percent susceptible isolates at 0.06 ug/ml by CLSI method; method in brief: as §1
[16] = tested on: Wickerhamomyces anomalus; assay: Antimicrobial susceptibility of Pichia anomala from nosocomial fungemia patient assessed as percent susceptible isolates at 0.03 ug/ml by CLSI method; method in brief: as §1
[17] = tested on: Wickerhamomyces anomalus; assay: Antimicrobial susceptibility of Pichia anomala from nosocomial fungemia patient assessed as percent susceptible isolates at 2 ug/ml by EUCAST method; method in brief: as §3
[18] = tested on: Wickerhamomyces anomalus; assay: Antimicrobial susceptibility of Pichia anomala from nosocomial fungemia patient assessed as percent susceptible isolates at 4 ug/ml by EUCAST method; method in brief: as §3
[19] = tested on: Wickerhamomyces anomalus; assay: Antimicrobial susceptibility of Pichia anomala from nosocomial fungemia patient assessed as percent susceptible isolates at 16 ug/ml by CLSI method
Method in brief: as §3, with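 “CLSI” for “EUCAST”, “48” for “24”, “read” for “spectrophotometric reading”, “well” for “control”, “recorded, with susceptibility assigned by CLSI interpretive criteria.” for “recorded.”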

[20] = tested on: Wickerhamomyces anomalus; assay: Antimicrobial susceptibility of Pichia anomala from nosocomial fungemia patient assessed as percent susceptible isolates at 16 ug/ml by EUCAST method; method in brief: as §3
[21] = tested on: Wickerhamomyces anomalus; assay: Antimicrobial susceptibility of Pichia anomala from nosocomial fungemia patient assessed as percent susceptible isolates at 8 ug/ml by EUCAST method; method in brief: as §3
[22] = tested on: Wickerhamomyces anomalus; assay: Antimicrobial susceptibility of Pichia anomala from nosocomial fungemia patient assessed as percent susceptible isolates at 2 ug/ml by CLSI method
Method in brief: as §3, with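 “CLSI” for “EUCAST”, “48” for “24”, “read” for “spectrophotometric reading”, “well” for “control”, “recorded, with susceptibility assigned by CLSI interpretive criteria.” for “recorded.”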

[23] = tested on: Wickerhamomyces anomalus; assay: Antimicrobial susceptibility of Pichia anomala from nosocomial fungemia patient assessed as percent susceptible isolates at 8 ug/ml by CLSI method
Method in brief: as §3, with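 “CLSI” for “EUCAST”, “48” for “24”, “read” for “spectrophotometric reading”, “well” for “control”, “recorded, with susceptibility assigned by CLSI interpretive criteria.” for “recorded.”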

[24] = tested on: Wickerhamomyces anomalus; assay: Antimicrobial susceptibility of Pichia anomala from nosocomial fungemia patient assessed as percent susceptible isolates at 4 ug/ml by CLSI method
Method in brief: as §3, with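 “CLSI” for “EUCAST”, “48” for “24”, “read” for “spectrophotometric reading”, “well” for “control”, “recorded, with susceptibility assigned by CLSI interpretive criteria.” for “recorded.”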

Row | Compound | Activity [1] [%] | Activity [2] [%] | Activity [3] [%] | Activity [4] [%] | Activity [5] [%] | Activity [6] [%] | Cumulative percent of isolates inhibited [7] [%] | Activity [8] [%] | Cumulative percent of isolates inhibited [9] [%] | Activity [10] [%] | Activity [11] [%] | Activity [12] [%] | Activity [13] [%] | Activity [14] [%] | Cumulative percent of isolates inhibited [15] [%] | Cumulative percent of isolates inhibited [16] [%] | further results
1 | C[C@@H]1[C@H](O)[C@@H](C)/C=C/C=C/C=C/C=C/C=C/C=C/C=C/[C@H](O[C@@H]2O[C@H](C)[C@@H](O)[C@H](N)[C@@H]2O)C[C@@H]2O[C@](O)(C[C@@H](O)C[C@@H](O)[C@H](O)CC[C@@H](O)C[C@@H](O)CC(=O)O[C@H]1C)C[C@H](O)[C@H]2C(=O)O [AMPHOTERICIN B] | 100 | 0 | 100 | 100 | 55.1 | 15.5 | 88 | 100 | 36 | 94.7 | 0 | 12 | 0 | 0 | 0 | 0 | –
2 | CC[C@H](C)C[C@H](C)CCCCCCCCC(=O)N[C@H]1C[C@@H](O)[C@@H](NCCN)NC(=O)[C@@H]2[C@@H](O)CCN2C(=O)[C@H]([C@H](O)CCN)NC(=O)[C@H]([C@H](O)[C@@H](O)c2ccc(O)cc2)NC(=O)[C@@H]2C[C@@H](O)CN2C(=O)[C@H]([C@@H](C)O)NC1=O [CASPOFUNGIN] | – | 12 | 100 | – | – | 100 | – | 100 | 100 | – | 0 | 84.5 | 70.6 | 0 | 17.2 | 1.7 | –
3 | OC(Cn1cncn1)(Cn1cncn1)c1ccc(F)cc1F [FLUCONAZOLE] | 0 | 0 | 93 | 0 | 0 | 0 | 0 | 96.6 | – | 0 | 0 | 0 | 0 | 0 | – | – | Activity [17]: 22.4%; Activity [18]: 55.1%; Activity [19]: 100%; Activity [20]: 100%; Activity [9]: 0%; Activity [21]: 96.5%; Activity [22]: 15.5%; Activity [23]: 93%; Activity [24]: 56.8%; Activity [15]: 0%; Activity [16]: 0%
4 | CCC(C)n1ncn(-c2ccc(N3CCN(c4ccc(OCC5COC(Cn6cncn6)(c6ccc(Cl)cc6Cl)O5)cc4)CC3)cc2)c1=O (stereo not given) [ITRACONAZOLE] | 100 | 0 | 39.6 | 100 | 91.2 | 39.5 | 96.5 | 36.2 | 74.1 | 98.2 | 1.7 | 36.1 | 7 | 0 | 12 | 0 | –
5 | C[C@@H](c1ncncc1F)[C@](O)(Cn1cncn1)c1ccc(F)cc1F [VORICONAZOLE] | – | 3.4 | 100 | – | 100 | 65.5 | 100 | 100 | 96.5 | – | 0 | 39.6 | 29.3 | 0 | 18.9 | 3.4 | –
